Laboratory results taken from ChEMBL document CHEMBL2331220, “Benzimidazole clubbed with triazolo-thiadiazoles and triazolo-thiadiazines: new anticancer agents” (2013).

Experiments:
Type in all cases: functional
Malme-3M = assay: Cytotoxicity against human MALME-3M cells after 48 hrs by SRB assay
In short: (§1)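 NCI 60-line five-dose screen. Cells were preincubated 24 h at 37 °C under 5% CO2 and 100% humidity, and time-zero plates were TCA-fixed when compound was added. Five 10-fold concentrations (0.01–100) were tested for 48 h. Cells were fixed with cold TCA (final 10%, 60 min, 4 °C), stained with 0.4% SRB for 10 min, and read at 515 nm. GI50, TGI and LC50 came from growth-percentage formulas, with out-of-range values given as > or <.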

SK-MEL-5 = assay: Cytotoxicity against human SK-MEL-5 cells after 48 hrs by SRB assay; conditions: SK-MEL-5, 48 h; in short: as §1
SR = assay: Cytotoxicity against human SR cells after 48 hrs by SRB assay
In short: (§2)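 NCI 60-line five-dose screen: cells plated, held 24 h at 37 °C, 5% CO₂ before treatment, with a TCA-fixed time-zero plate. Five final concentrations (0.01–100 µM, 10-fold dilutions) for 48 h. Cells fixed with cold TCA (10% final) and stained with 0.4% SRB in 1% acetic acid. Dye dissolved in 10 mM Tris and read at 515 nm. GI₅₀, TGI and LC₅₀ taken from percent-growth curves.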

HL-60(TB) = assay: Cytotoxicity against human HL-60(TB) cells after 48 hrs by SRB assay; conditions: HL-60, 48 h
In short: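 NCI five-dose screen: cells preincubated 24 h at 37 °C, 5% CO₂, with time-zero plates TCA-fixed. Five 10-fold dilutions (0.01–100) were added and cells incubated for 48 h, then fixed in 10% TCA for 60 min at 4 °C. Staining used 0.4% SRB in 1% acetic acid, solubilised in 10 mM Tris, with A515 read. GI₅₀, TGI and LC₅₀ were derived from Tz, control and test absorbances.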

SF-295 = assay: Cytotoxicity against human SF295 cells after 48 hrs by SRB assay; conditions: SF-295, 48 h; in short: as §1
UO-31 = assay: Cytotoxicity against human UO31 cells after 48 hrs by SRB assay; conditions: UO-31, 48 h; in short: as §2
UACC-62 = assay: Cytotoxicity against human UACC62 cells after 48 hrs by SRB assay; conditions: UACC-62, 48 h; in short: as §2
HCT-116 = assay: Cytotoxicity against human HCT116 cells after 48 hrs by SRB assay; conditions: HCT-116, 48 h; in short: as §1
NCI-H23 = assay: Cytotoxicity against human NCI-H23 cells after 48 hrs by SRB assay; conditions: NCI-H23, 48 h; in short: as §1
SNB-19 = assay: Cytotoxicity against human SNB19 cells after 48 hrs by SRB assay; conditions: SNB-19, 48 h; in short: as §2
HT-29 = assay: Cytotoxicity against human HT-29 cells after 48 hrs by SRB assay; conditions: HT-29, 48 h; in short: as §1
IGROV-1 = assay: Cytotoxicity against human IGROV1 cells after 48 hrs by SRB assay; conditions: IGROV-1, 48 h; in short: as §1
OVCAR-4 = assay: Cytotoxicity against human OVCAR4 cells after 48 hrs by SRB assay; conditions: OVCAR-4, 48 h; in short: as §1
MDA-MB-231 = assay: Cytotoxicity against human MDA-MB-231 cells after 48 hrs by SRB assay; conditions: MDA-MB-231, 48 h; in short: as §1
LOX IMVI = assay: Cytotoxicity against human LOXIMVI cells after 48 hrs by SRB assay; in short: as §1
SN12C = assay: Cytotoxicity against human SN12C cells after 48 hrs by SRB assay; in short: as §2
TK-10 = assay: Cytotoxicity against human TK10 cells after 48 hrs by SRB assay; conditions: TK-10, 48 h; in short: as §2
KM12 = assay: Cytotoxicity against human KM12 cells after 48 hrs by SRB assay; conditions: KM12, 48 h; in short: as §1
[1] = read-out: LC50 (the source's name)
[2] = read-out: pLC50 (the source's name) (converted)

In the case of `O=C(CCc1nnc2sc(-c3ccc(Cl)cc3Cl)nn12)c1nc2ccccc2[nH]1`, the GI50 (Malme-3M; read-out: GI50) is reported as 762 nM, the TGI (Malme-3M; read-out: TGI) is reported as 2940 nM and the GI50 (Malme-3M; read-out: pGI50 (converted)) is reported as 759 nM. It also gave a TGI (Malme-3M; read-out: pTGI (converted)) of 2950 nM, a GI50 (SK-MEL-5; read-out: GI50) of 1390 nM and a CC50 (SK-MEL-5; [1]) of 5.19 µM. It also gave a TGI (SK-MEL-5; read-out: TGI) of 2690 nM, a GI50 (SK-MEL-5; read-out: pGI50 (converted)) of 1380 nM and a CC50 (SK-MEL-5; [2]) of 5.25 µM. For the same molecule, the TGI (SK-MEL-5; read-out: pTGI (converted)) was 2690 nM, the GI50 (SR; read-out: GI50) was 333 nM and the CC50 (SR; [1]) was over 100 µM. It also gave a TGI (SR; read-out: TGI) of over 100 µM, a GI50 (SR; read-out: pGI50 (converted)) of 331 nM and a CC50 (SR; [2]) of over 100 µM. It also gave a TGI (SR; read-out: pTGI) of over 100 µM, a GI50 (HL-60(TB); read-out: GI50) of 862 nM and a CC50 (HL-60(TB); [1]) of over 100 µM. The TGI (HL-60(TB); read-out: TGI) was 5.93 µM, the GI50 (HL-60(TB); read-out: pGI50 (converted)) was 871 nM and the CC50 (HL-60(TB); [2]) was over 100 µM. It also gave a TGI (HL-60(TB); read-out: pTGI (converted)) of 5.89 µM, a GI50 (SF-295; read-out: GI50) of 1030 nM and a TGI (SF-295; read-out: TGI) of 2730 nM. For the same molecule, the GI50 (SF-295; read-out: pGI50 (converted)) was 1020 nM, the TGI (SF-295; read-out: pTGI (converted)) was 2750 nM and the GI50 (UO-31; read-out: GI50) was 576 nM. It also gave an LC50 (UO-31; read-out: LC50) of 4.63 µM, a TGI (UO-31; read-out: TGI) of 2020 nM and a GI50 (UO-31; read-out: pGI50 (converted)) of 575 nM. For the same molecule, the LC50 (UO-31; read-out: pLC50 (converted)) was 4.68 µM, the TGI (UO-31; read-out: pTGI (converted)) was 2040 nM and the GI50 (UACC-62; read-out: GI50) was 1060 nM. It also gave an LC50 (concentration giving 50% net cell kill) (UACC-62; read-out: LC50) of 5.61 µM, a TGI (UACC-62; read-out: TGI) of 2440 nM and a GI50 (UACC-62; read-out: pGI50 (converted)) of 1070 nM. It also gave an LC50 (concentration giving 50% net cell kill) (UACC-62; read-out: pLC50 (converted)) of 5.62 µM, a TGI (UACC-62; read-out: pTGI (converted)) of 2450 nM and a GI50 (HCT-116; read-out: GI50) of 320 nM. The CC50 (HCT-116; [1]) was 5.06 µM, the TGI (HCT-116; read-out: TGI) was 1240 nM and the GI50 (HCT-116; read-out: pGI50 (converted)) was 316 nM. The CC50 (HCT-116; [2]) was 5.01 µM, the TGI (HCT-116; read-out: pTGI (converted)) was 1230 nM and the GI50 (NCI-H23; read-out: GI50) was 719 nM. For the same molecule, the TGI (NCI-H23; read-out: TGI) was 2480 nM, the GI50 (NCI-H23; read-out: pGI50 (converted)) was 724 nM and the TGI (NCI-H23; read-out: pTGI (converted)) was 2450 nM. For the same molecule, the GI50 (SNB-19; read-out: GI50) was 1370 nM, the CC50 (SNB-19; [1]) was over 100 µM and the TGI (SNB-19; read-out: TGI) was 5.44 µM. The GI50 (SNB-19; read-out: pGI50 (converted)) was 1380 nM, the CC50 (SNB-19; [2]) was over 100 µM and the TGI (SNB-19; read-out: pTGI (converted)) was 5.5 µM. It also gave a GI50 (HT-29; read-out: GI50) of 362 nM, a CC50 (HT-29; [1]) of over 100 µM and a TGI (HT-29; read-out: TGI) of 1810 nM. The GI50 (HT-29; read-out: pGI50 (converted)) was 363 nM, the CC50 (HT-29; [2]) was over 100 µM and the TGI (HT-29; read-out: pTGI (converted)) was 1820 nM. For the same molecule, the GI50 (IGROV-1; read-out: GI50) was 1310 nM, the TGI (IGROV-1; read-out: TGI) was 3.51 µM and the GI50 (IGROV-1; read-out: pGI50 (converted)) was 1320 nM. The TGI (IGROV-1; read-out: pTGI (converted)) was 3.47 µM, the GI50 (OVCAR-4; read-out: GI50) was 971 nM and the CC50 (OVCAR-4; [1]) was 8.04 µM. The TGI (OVCAR-4; read-out: TGI) was 2820 nM, the GI50 (OVCAR-4; read-out: pGI50 (converted)) was 977 nM and the CC50 (OVCAR-4; [2]) was 8.13 µM. The TGI (OVCAR-4; read-out: pTGI (converted)) was 2820 nM, the GI50 (MDA-MB-231; read-out: GI50) was 1000 nM and the LC50 (MDA-MB-231; read-out: LC50) was 5.87 µM. It also gave a TGI (MDA-MB-231; read-out: TGI) of 2420 nM, a GI50 (MDA-MB-231; read-out: pGI50 (converted)) of 1000 nM and an LC50 (MDA-MB-231; read-out: pLC50 (converted)) of 5.89 µM. The TGI (MDA-MB-231; read-out: pTGI (converted)) was 2400 nM, the GI50 (LOX IMVI; read-out: GI50) was 363 nM and the TGI (LOX IMVI; read-out: TGI) was 1590 nM. For the same molecule, the GI50 (LOX IMVI; read-out: pGI50 (converted)) was 363 nM, the TGI (LOX IMVI; read-out: pTGI (converted)) was 1580 nM and the GI50 (SN12C; read-out: GI50) was 1230 nM. It also gave a TGI (SN12C; read-out: TGI) of 3.1 µM, a GI50 (SN12C; read-out: pGI50 (converted)) of 1230 nM and a TGI (SN12C; read-out: pTGI (converted)) of 3.09 µM. It also gave a GI50 (TK-10; read-out: GI50) of 2010 nM, an LC50 (TK-10; read-out: LC50) of 6.3 µM and a TGI (TK-10; read-out: TGI) of 3.55 µM. The GI50 (TK-10; read-out: pGI50 (converted)) was 2000 nM, the LC50 (TK-10; read-out: pLC50 (converted)) was 6.31 µM and the TGI (TK-10; read-out: pTGI (converted)) was 3.55 µM. For the same molecule, the GI50 (KM12; read-out: GI50) was 1160 nM, the CC50 (KM12; [1]) was 7.7 µM and the TGI (KM12; read-out: TGI) was 2.99 µM. The GI50 (KM12; read-out: pGI50 (converted)) was 1150 nM, the CC50 (KM12; [2]) was 7.76 µM and the TGI (KM12; read-out: pTGI (converted)) was 3.02 µM.
